# Measured values published in ChEMBL document CHEMBL5252546, “Salutaxel, a Conjugate of Docetaxel and a Muramyl Dipeptide (MDP) Analogue, Acts as Multifunctional Prodrug That Inhibits Tumor Growth and Metastasis” (J Med Chem, 2018).
# Calls of active or inactive are those of the source. No cut-off for these calls is given here.
# Columns and labels:
# [1] = Half life in mouse plasma implanted with mouse 4T1 cells at 10 mg/kg,iv measured upto 72 hrs; type: ADME, organism-based
# [2] = Drug excretion in rat feces at 4 mg/kg,iv measured upto 72 hrs; type: ADME, organism-based; details: faeces, read-out: Drug excretion
# [3] = Toxicity in HaM/ICR mouse assessed as effect on motor autonomic activity at 5 to 20 mg/kg,iv; type: organism-based; details: in vivo, dose 5-20 mg/kg
# [4] = Drug distribution in rat spleen at 4 mg/kg,iv measured by 0.25 hrs; type: ADME, organism-based; details: in vivo
# Summary of the method: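 Rats received 4 mg/kg iv. Parent drug and released docetaxel were assayed in tissues and plasma from the first sampling at 0.25 h to 24 h. The lower limit of quantitation was 200 ng/g.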
# [5] = Half life in Beagle dog at 4 mg/kg,iv measured upto 24 hrs; type: ADME, organism-based, Canis lupus familiaris; details: in vivo
# [6] = Half life in female Beagle dog at 1 mg/kg,iv measured upto 24 hrs; type: ADME, organism-based, Canis lupus familiaris; details: in vivo
# [7] = Half life in male rat at 8 mg/kg,iv measured upto 24 hrs; type: ADME, organism-based; details: in vivo
# [8] = Half life in female rat at 4 mg/kg,iv measured upto 24 hrs; type: ADME, organism-based; details: in vivo
# [9] = Half life in female rat at 2 mg/kg,iv measured upto 24 hrs; type: ADME, organism-based; details: in vivo
# [10] = AUC (0-infinity) in Beagle dog at 4 mg/kg,iv measured upto 24 hrs; type: ADME, organism-based, Canis lupus familiaris; parameters: time < 24 hrs, dose 4 mg/kg, route iv; details: in vivo
# Summary of the method: (§1)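 Single iv dose: rats 2, 4 or 8 mg/kg by intravenous injection; Beagle dogs 1, 2 or 4 mg/kg by intravenous infusion. Plasma concentration–time data were analysed by sex and pooled. Reported parameters: Cmax, Tmax, AUC0−t, AUC0−∞, MRT0−∞, t1/2, CL, Vss, given as mean ± SD.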
# [11] = AUC (0-infinity) in rat at 8 mg/kg,iv measured upto 24 hrs; type: ADME, organism-based; parameters: time < 24 hrs, dose 8 mg/kg, route iv; details: in vivo; summary of the method: as §1
# [12] = AUC (0-infinity) in rat at 2 mg/kg,iv measured upto 24 hrs; type: ADME, organism-based; parameters: dose 2 mg/kg, time < 24 hrs, route iv; details: in vivo; summary of the method: as §1
# [13] = AUC (0-t) in female Beagle dog at 2 mg/kg,iv measured upto 24 hrs; type: ADME, organism-based, Canis lupus familiaris; parameters: dose 2 mg/kg, time < 24 hrs, route iv; details: in vivo; summary of the method: as §1
# [14] = AUC (0-t) in rat at 8 mg/kg,iv measured upto 24 hrs; type: ADME, organism-based; parameters: dose 8 mg/kg, time < 24 hrs, route iv; details: in vivo; summary of the method: as §1
# [15] = AUC (0-t) in female rat at 4 mg/kg,iv measured upto 24 hrs; type: ADME, organism-based; parameters: time < 24 hrs, dose 4 mg/kg, route iv; details: in vivo; summary of the method: as §1
# [16] = AUC (0-t) in male rat at 4 mg/kg,iv measured upto 24 hrs; type: ADME, organism-based; parameters: time < 24 hrs, dose 4 mg/kg, route iv; details: in vivo; summary of the method: as §1
# [17] = Tmax in male rat at 2 mg/kg,iv measured upto 24 hrs; type: ADME, organism-based; details: in vivo
# [18] = Tmax in rat at 4 mg/kg,iv measured upto 24 hrs; type: ADME, organism-based; details: in vivo
# [19] = Tmax in male rat at 8 mg/kg,iv measured upto 24 hrs; type: ADME, organism-based; details: in vivo
# [20] = Cmax in Beagle dog at 2 mg/kg,iv measured upto 24 hrs; type: ADME, organism-based, Canis lupus familiaris; parameters: dose 2 mg/kg, time < 24 hrs, route iv; details: in vivo
# Summary of the method: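 Beagle dogs were given a single iv infusion at 1, 2 or 4 mg/kg. Plasma parent drug and released docetaxel were followed over time. Cmax, Tmax, AUC, MRT, t1/2, CL and Vss were reported by sex and for all dogs combined.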
# 4T1 [21] = experiment: Antitumor activity against mouse 4T1 cells xenografted with BALB/c mouse assessed as inhibition of tumor growth at 10 mg/kg,iv administrated once per week for 4 weeks; type: functional; details: 4T1, 672 h
# Summary of the method: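 4T1 cells injected into the mammary fat pad of BALB/c mice; iv saline vehicle or 5, 10 or 20 mg/kg once weekly for 4 weeks; body weight, tumour volume, tumour weight, lung metastatic nodule count and metastasis score recorded; n = 10, mean ± SEM, ANOVA and Student's t test.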
# [22] = Toxicity in Beagle dog assessed as effect on respiratory frequency at 1 to 4 mg/kg,iv; type: organism-based, Canis lupus familiaris; details: in vivo, dose 1-4 mg/kg
# [23] = Toxicity in Beagle dog assessed as effect on respiratory intensity at 1 to 4 mg/kg,iv; type: organism-based, Canis lupus familiaris; details: in vivo, dose 1-4 mg/kg
# Cytochrome P450 1A2 = Cytochrome P450 1A2 (Homo sapiens, UniProt P05177); experiment: Inhibition of CYP1A2 in human liver microsomes using probe substrate at 0.1 to 100 uM in presence of NADPH; type: ADME, Microsome; details: dose 0.1-100 µM
# [24] = Drug metabolism in mouse hepatocytes assessed as docetaxel metabolite formation at 20 uM incubated for 180 mins; type: ADME, cell-based, Hepatocyte; details: 3 h
# [25] = Stability in mouse hepatocyte assessed as compound remaining at 3 uM incubated upto 120 mins; type: ADME, cell-based; details: hepatocytes, 2 h
# [26] = Stability in rat plasma assessed as compound remaining at 1 uM incubated for 6 hrs; type: ADME, cell-free
# [27] = Toxicity in male Sprague-Dawley rat assessed as testicular atrophy at 2 to 8 mg/kg,iv measured upto 24 hrs; type: organism-based; details: in vivo, dose 2-8 mg/kg
# 4T1 [28] = experiment: Antitumor activity against mouse 4T1 cells implanted in BALB/c mouse assessed as decrease in spleen MDSC cells at 20 mg/kg,iv measured after 28 days (reference value: 38%); type: functional; parameters: scale not given: the % may be the effect or the level left; details: time 28 day
# 4T1 [29] = experiment: Antitumor activity against mouse 4T1 cells implanted in BALB/c mouse assessed as decrease in S100A8 mRNA expression in lung at 20 mg/kg,iv administrated qd for 2 days by qRT-PCR analysis; type: functional, organism-based; details: time 2.0 day
# Summary of the method: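 Day 19 after 4T1 implantation, mice randomised into five groups; iv vehicle or 20 mg/kg plus ip C12-iE-DAP (50 μg/mouse) and MDP (100 μg/mouse) once daily for 2 days; killed after 48 h; lung mRNA for MMP8, MMP9, PROK2, S100A8, S100A9 and IL-1β by qPCR; mean ± SEM.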
# [30] = Tmax in mouse tumor implanted with mouse 4T1 cells at 5.7 mg/kg,iv measured upto 72 hrs; type: ADME, organism-based, Neoplasm
# [31] = Toxicity in BALB/c mouse injected with mouse 4T1 cells assessed as body weight loss at 5.7 mg/kg,iv administrated once per week for 4 weeks; type: organism-based; details: in vivo, 672 h
# 4T1 [32] = experiment: Antitumor activity against mouse 4T1 cells xenografted with BALB/c mouse assessed as reduction lung metastatic nodules at 5.7 mg/kg,iv administrated once per week for 4 weeks; type: functional, organism-based
# Summary of the method: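 4T1 cells injected into mammary fat pads of BALB/c mice. Dosing iv once per week for 4 weeks, saline vehicle; single-agent arms were given alone or with the peptide component (5b or 6). Endpoints were body weight, tumour volume, tumour weight, lung metastatic nodule count and lung metastasis score. Mean ± SEM, n = 10; ANOVA and Student's t test.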
# 4T1 [33] = experiment: Antitumor activity against mouse 4T1 cells implanted in BALB/c mouse assessed as decrease in lung MMP2 expression level at 5.7 mg/kg,iv administrated once per week for 4 weeks by western blot assay; type: functional, organism-based
# Summary of the method: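 4T1 cells injected into mammary fat pads of BALB/c mice. Saline vehicle or test article given iv once weekly for 4 weeks. Spleen, lung and tumor lysates immunoblotted for MMP2/MMP9 with β-actin as loading control. Bands averaged over five mice per group, representative of two independent experiments.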
# 4T1 [34] = experiment: Antitumor activity against mouse 4T1 cells implanted in BALB/c mouse assessed as decrease in lung injury at 5.7 mg/kg,iv administrated once per week for 4 weeks in presence of compound 5b by H and E staining based assay; type: functional, organism-based
# Summary of the method: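 BALB/c mice bearing orthotopic mammary fat pad 4T1 tumors, dosed iv weekly for 4 weeks with saline vehicle as control. Lung sections stained with hematoxylin and eosin and examined by light microscopy at 40× for metastasis, inflammatory infiltration and alveolar wall thickening.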
# Chain of Cytochrome P450 1A2 (P05177 whole entry): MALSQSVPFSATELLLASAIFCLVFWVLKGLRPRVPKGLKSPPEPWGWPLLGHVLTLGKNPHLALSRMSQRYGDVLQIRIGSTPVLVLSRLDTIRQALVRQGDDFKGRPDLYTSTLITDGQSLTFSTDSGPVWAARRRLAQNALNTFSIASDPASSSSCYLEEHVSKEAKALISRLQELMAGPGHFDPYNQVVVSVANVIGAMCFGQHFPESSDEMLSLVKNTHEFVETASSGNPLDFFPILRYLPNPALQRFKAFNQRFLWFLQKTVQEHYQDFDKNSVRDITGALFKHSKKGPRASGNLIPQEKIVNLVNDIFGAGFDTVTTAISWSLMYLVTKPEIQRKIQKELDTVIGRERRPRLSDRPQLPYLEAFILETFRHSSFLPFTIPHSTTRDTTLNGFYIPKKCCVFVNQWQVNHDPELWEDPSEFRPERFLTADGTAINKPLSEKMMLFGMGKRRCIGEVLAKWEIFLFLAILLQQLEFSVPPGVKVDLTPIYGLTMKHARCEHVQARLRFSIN
smiles,measurement,setting,value
CC(=O)O[C@@]12CO[C@@H]1C[C@H](O)[C@@]1(C)C(=O)[C@H](O)C3=C(C)[C@@H](OC(=O)[C@H](OC(=O)CCC(=O)NCCCC[C@H](NC(=O)CC[C@@H](NC(=O)[C@H](C)NC(=O)/C=C/c4ccc(F)cc4Cl)C(N)=O)C(=O)O)[C@@H](NC(=O)OC(C)(C)C)c4ccccc4)C[C@@](O)([C@@H](OC(=O)c4ccccc4)[C@H]21)C3(C)C,half-life,[1],41.4 min
same,dose excreted at 72 h,[2],69.9%
same,Activity,[3],Non-Toxic
same,Drug uptake,[4],Active
same,half-life,[5],35.5 min
same,half-life,[6],29 min
same,half-life,[7],21.4 min
same,half-life,[8],10.4 min
same,half-life,[9],6.6 min
same,AUC(0-inf),[10],17300 ng·h/mL
same,AUC(0-inf),[11],46100 ng·h/mL
same,AUC(0-inf),[12],5230 ng·h/mL
same,AUC(0-t) at 24 h,[13],6970 ng·h/mL
same,AUC(0-t) at 24 h,[14],45800 ng·h/mL
same,AUC(0-t) at 24 h,[15],13000 ng·h/mL
same,AUC(0-t) at 24 h,[16],20700 ng·h/mL
same,Tmax,[17],4.98 min
same,Tmax,[18],4.98 min
same,Tmax,[19],4.98 min
same,Cmax,[20],12700 ng/mL
same,inhibition in vivo at 10 mg/kg,4T1 [21],37%
same,Activity,[22],Non-Toxic
same,Activity,[23],Non-Toxic
same,inhibition (INH),Cytochrome P450 1A2,Not Active
same,Drug metabolism,[24],Metabolite_Detected
same,Stability,[25],Stable
same,Stability,[26],Stable
same,Activity,[27],Toxic
same,Activity,4T1 [28],10.1%
same,Activity,4T1 [29],Active
CC(=O)O[C@@]12CO[C@@H]1C[C@H](O)[C@@]1(C)C(=O)[C@H](O)C3=C(C)[C@@H](OC(=O)[C@H](O)[C@@H](NC(=O)OC(C)(C)C)c4ccccc4)C[C@@](O)([C@@H](OC(=O)c4ccccc4)[C@H]21)C3(C)C [DOCETAXEL ANHYDROUS],Tmax,[30],30 min
same,Activity,[31],Non-Toxic
same,Activity,4T1 [32],inactive
same,Activity,4T1 [33],inactive
same,Activity,4T1 [34],Active
